m5-HT2A agonist = mouse Htr2a agonists via beta-arrestin recruitment, primary screen, cell-based, luminescence; activation, % at 7.6 µM; hit rate 0.66% among 360,000; CHO-K1 mHTR2A beta-arrestin complementation; percent of 30 µM serotonin response; 5-hydroxytryptamine receptor 2A (Mus musculus), P35363; AID 624169, 2012;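 active = activation above a run cutoff, the mean activation of all tested compounds plus 3 SD, cut at about 14% in these data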
MC4R ag barr = MC4R agonists recruiting beta-arrestin, primary screen, cell-based, luminescence, agonist arm of biased-ligand search | Melanocortin receptor 4 (Homo sapiens), P32245 | U2OS MC4R beta-arrestin complementation; percent of melanotan II response, DMSO zero | activation, % at 8.9 µM | hit rate 0.98% among 360,000 | AID 540308, 2011;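 active = activation above a per-plate cutoff, the mean activation of sample wells on that plate plus 3 SD, cut at about 8% in these data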
ANO1 block = TMEM16A chloride channel inhibitors, primary screen, cell-based, HTS. Anoctamin-1 (Mus musculus), Q8BHY3. HEK293 TMEM16A/YFP iodide influx fluorescence, ionomycin. normalized B-score (activity score, 25-100; higher = stronger inhibition) at 10 µM. hit rate 1.2% among 310,000. AID 588511, 2011;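 active = ratio plate-corrected score three or more library SD toward inhibition, starting fluorescence score within five deviations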;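 note: score derived from kinetic fluorescence span divided by baseline fluorescence per well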
TMEM16A act = TMEM16A chloride channel activators or potentiators, primary screen, cell-based, HTS. Anoctamin-1 (Mus musculus), Q8BHY3. HEK293 TMEM16A/YFP-H148Q/I152L, iodide quench fluorescence; stronger effect = lower value. B-score at 10 µM. hit rate 0.3% among 340,000. AID 623877, 2012;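 active = fluorescence-ratio B-score plate-corrected deviation score at least 3 library SD below zero, with starting fluorescence score within 5 deviations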;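 note: channel opened by trigger with iodide after compound preincubation; score built on the fluorescence ratio of max minus min over baseline; more negative score means more quench and so TMEM16A activation or potentiation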
MC4R antagonist = MC4R antagonists of cAMP signaling, primary screen, cell-based, TR-FRET, antagonist arm of biased-ligand search | hit rate 0.48% among 360,000 | MC4R-expressing cells, MTII-stimulated cAMP, LANCE TR-FRET | AID 540295, 2011 | Melanocortin receptor 4 (Homo sapiens), P32245 | inhibition, % at 6.5 µM;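 active = inhibition above its plate's cutoff, the mean of tested wells on that plate plus 3 SD, cut at about 29% in these data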
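Assay system: U2OS cells stably expressing human melanocortin 4 receptor (MC4R) / Dosing: 6.5 µM / Timing: compound 30 min, challenge 1 h, detection 1 h / Measured by: Eu-cAMP/anti-cAMP TR-FRET, emission 671 nm / Replicates: singlicate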
MIN6 prolif = inducers of MIN6 beta-cell proliferation, primary screen, ATP luminescence, uHTS | hit rate 0.29% among 330,000 | proliferation, % at 10 µM | MIN6 cells proliferation, ATPlite luminescence, 48 h; cells starved in 0.2% serum; 100% = growth in 10% serum;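 active = compounds whose signal lies at least 3.5 SD above the mean of all wells on their plate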
MC4R barr conf = MC4R beta-arrestin agonists, retest, confirmation, cell-based, luminescence, U2OS. shares compounds with MC4R ag barr. U2OS MC4R beta-arrestin recruitment; scaled DMSO 0%, Melanotan II 100%. activation, % at 8.9 µM. hit rate 31% among 2,400. AID 602192, 2012;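 active = mean activation across replicates above the hit cutoff set in the earlier primary screen, cut at about 8% in these data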
MOR-DOR barr ag = agonists of MOR-DOR heterodimerization, counter-screen for MC4R biased agonist project, cell-based, luminescence | shares compounds with MC4R ag barr | U2OS PathHunter beta-arrestin, beta-gal luminescence; percent of deltorphin B response, DMSO zero | activation, % at 9.2 µM | hit rate 5.8% among 2,400 | AID 602194, 2012;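 active = mean activation across replicates exceeds the hit threshold derived in the earlier primary screen, cut at about 18% in these data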
Large screens that a line does not name were inactive (follow-up assays come after a bar, where shown). In the library only some 3.4% were active in any assay of this set; here they are far more common.

Cn1c(C(=O)OCC(=O)NCc2cccs2)cc2sccc21	MC4R ag barr 10 | MC4R barr conf inactive | MOR-DOR barr ag inactive
COc1ccc(OC)c(C2C(C(=O)c3ccc(C)o3)=C(O)C(=O)N2CCN2CCOCC2)c1 (centres undefined)	none
CC(C)c1ccccc1NC(=S)NCC1(N(C)C)CCCCC1	none
O=C(c1ccc(COc2ccc3ccccc3c2)o1)N1N=C(C(F)F)CC1(O)C(F)F (centres undefined)	MC4R ag barr 30 | MC4R barr conf 16 | MOR-DOR barr ag inactive
Cc1nn(CC(=O)NCCCN2C(C)CCCC2C)c(=O)c2cc3occc3n12 (centres undefined)	none
c1ccc(CNc2cnccn2)cc1	none
Cc1ccc(NC(=O)/C=C/c2cccc(C(F)(F)F)c2)cc1	none
CN(C)CCN(C(=O)/C=C/c1cccs1)c1nc2ccc(Br)cc2s1	MC4R ag barr 31 | MC4R barr conf 12 | MOR-DOR barr ag inactive
COc1ccc2c(c1)cc(C(=O)N[C@@H](CCSC)C(=O)N1CCC(C(=O)O)CC1)n2C	none
O=C(NCc1cccnc1)c1sc2cc(Cl)ccc2c1Cl	none
COc1cc(O)c(CC=C(C)C)c(O)c1C(=O)CCc1ccc(O)cc1	MC4R ag barr 36 | MC4R barr conf 32 | MOR-DOR barr ag inactive
O=C(CNC(=O)c1ccccc1Cl)Nc1ccncc1	none (no result: ANO1 block)
CN(CCC1CCOCC1)C(=O)CC1C(=O)NCCN1Cc1c(F)cccc1Cl (centres undefined)	none
COc1ccccc1-c1cc(NC(C)=O)c2ncc(-c3ccccc3)n2c1	MC4R ag barr 16 (no result: ANO1 block, TMEM16A act, MIN6 prolif) | MC4R barr conf 18 | MOR-DOR barr ag inactive
O=C(CCCCCn1c(=S)[nH]c2ccc(N3CCOCC3)cc2c1=O)NCCc1ccccc1	MC4R ag barr 18 | MC4R barr conf inactive | MOR-DOR barr ag 18
CN(C)CCCN(C(=O)CCc1ccccc1)c1nc2ccc(Cl)cc2s1	MC4R ag barr 11 | MC4R barr conf 31 | MOR-DOR barr ag inactive
CC(NC(=O)/C=C/c1ccccc1[N+](=O)[O-])C1CC2CCC1C2 (centres undefined)	none
Cc1c(CCOC(=O)CC23CC4CC(CC(C)(C4)C2)C3)sc[n+]1CC(=O)c1ccccc1	MC4R ag barr 9.8, ANO1 block 100 | MC4R barr conf 20 | MOR-DOR barr ag inactive
COc1cccc(-c2cnc3c(NC(C)=O)cc(-c4cc(OC)c(OC)c(OC)c4)cn23)c1	MC4R ag barr 29 (no result: ANO1 block, TMEM16A act, MIN6 prolif) | MC4R barr conf 21 | MOR-DOR barr ag inactive
O=C(CCCCCn1c(=S)[nH]c2ccc(N3CCOCC3)cc2c1=O)NCc1ccc2c(c1)OCO2	MC4R ag barr 13 | MC4R barr conf inactive | MOR-DOR barr ag inactive
Cc1cc(C)cc(OCC(=O)Nc2ccccc2C(=O)NCc2ccco2)c1	MC4R ag barr 31 | MC4R barr conf inactive | MOR-DOR barr ag inactive
O=C(Nc1cccc(NC(=S)NC(=O)c2cccs2)c1)c1ccccc1	MC4R ag barr 12 | MC4R barr conf 19 | MOR-DOR barr ag inactive
Cc1ccc2nc(N(CCN(C)C)C(=O)/C=C/c3cccs3)sc2c1	MC4R ag barr 16 | MC4R barr conf inactive | MOR-DOR barr ag inactive
O=C(Nc1ccc2nn(-c3ccccc3)nc2c1)c1cccs1	MC4R ag barr 10 | MC4R barr conf inactive | MOR-DOR barr ag inactive
CNC[C@@H]1OCc2ccccc2-c2c(n(C)c3ccccc23)C(=O)N([C@H](C)CO)C[C@H]1C	none (no result: ANO1 block, TMEM16A act, MIN6 prolif)
